Here are results for 97 compounds from ChEMBL document CHEMBL4513216, “Probing the Open Global Health Chemical Diversity Library for Multistage-Active Starting Points for Next-Generation Antimalarials” (ACS Infect Dis, 2020).

The structures appear in SMILES notation.

This series in a line: Toxicity liver stage against HepG2, at 10uM. Type of series: cell-based. On the set-up: test concentration 10 uM, cell line HepG2-A16-CD81EGFP. To be noted: human, HepG2-A16-CD81EGFP cells; read-out: INHIBITION
The gist of the method:
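Uninfected HepG2-A16-CD81EGFP cells, 3 × 10^3 per well, 1536-well, plated on prespotted compound at 10 μM final, parasite-free screening media added to match infected plates; puromycin 10 μM positive, DMSO 0.5% negative; run in parallel with 48 h PbLuc assay at 37 °C, 5% CO2; viability by CellTiter-Glo luminescence, normalized to controls.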
For the compound `COc1ccc(NC(=O)C2CC(=O)n3cnnc3S2)cc1` (configuration not stated), the cytotoxicity at 10 µM is 1.64%. For `COc1ccccc1COCC(O)CN(C)Cc1cccc(Cl)c1` (configuration not stated) the value was -1.28%; for `CC(=O)N1CCC(N2CCOC[C@H]2c2nc(C(C)(C)C)c[nH]2)CC1`, 6.51%. The same measure for `CCOCc1nc(N2CCOCC2)sc1C(=O)NCCCc1ccco1`: -87.3%; for `Cc1ccn(CCC(=O)NC(C)Cc2ccco2)n1` (configuration not stated): -4.1%.

In the case of `O=C1c2cccnc2OC(CN2CCOCC2)CN1CC1CC1` (configuration not stated), the cytotoxicity at 10 µM is -6.17%. For the compound `COc1ccc2c(ccn2CCC(=O)NCCCC(=O)O)c1`, the cytotoxicity at 10 µM came out at 5.7%. For `COC(=O)[C@@H](NC(=O)c1snnc1-c1ccc(OC)cc1)C(C)C` the value was 4.96%; for `CC(C)C(=O)Nc1ccc2c(c1)ncn2CC(=O)NCCN(C)C`, -9.1%; for `COc1ccc2nnc(CCC(=O)Nc3nc(C)c(C)s3)n2n1`, -3.18%. Consider `O=C(c1cnn2c1OCCC2)N1CCN(C(=O)C2CCCO2)CC1` (configuration not stated), for which the cytotoxicity at 10 µM was -6.19%. For the compound `COc1cc(OC)cc(C(=O)NCc2nn(C)c3c2COCC3)c1`, the cytotoxicity at 10 µM was determined as 6.17%.

On to `O=C([C@H]1COC[C@H]2CN(CC3CCC3)C[C@H]21)N1CCOCC1`, for which the cytotoxicity at 10 µM amounted to 17.3%.

Regarding `Cc1cc(CN2C[C@@H]3COC[C@]3(c3nnc(C)o3)C2)no1`, the cytotoxicity at 10 µM is -2.11%. The same measure for `Cn1nc(CNC(=O)c2nc3ccccc3s2)c2c1CCOC2`: -3.16%; for `Cc1ncsc1CN1C[C@@H](OCC2CC2)[C@H]2OCCC[C@H]21`: -9.76%; for `CCNC(=O)c1nc2c(s1)CCCN2S(C)(=O)=O`: -12.6%. For the compound `CCn1nc(C)c2nnn(CC(=O)Nc3cccc(Cl)c3)c(=O)c21`, the cytotoxicity at 10 µM was 4.47%. Regarding `CC(C)(C)C(=O)NCCc1cc2nc(-c3ccncc3)ccn2n1`, the cytotoxicity at 10 µM stood at 6.66%. The same measure for `COc1ccc2c(c1)CC(C1CCOCC1)N(C(=O)c1cnccn1)C2` (configuration not stated): 5.21%; for `CC(=O)N1CCCC(C(=O)c2cnn(-c3ccc(F)cc3)c2N)C1` (configuration not stated): 5.82%; for `O=C(Cn1cc(Cl)cn1)N1CCCC(c2cc3ccccc3cn2)C1` (configuration not stated): -27.3%. For `Cc1cccnc1CN1CC[C@@](C)(O)[C@H](Oc2ccccc2)C1` the value was -9.11%. The same measure for `CC1CCN(C(=O)c2cnc(CC3CCCN(C)C3)cn2)CC1` (configuration not stated): -11.7%; for `Cc1cc(-c2cnc(NCc3ccccn3)nc2C(C)C)on1`: -1.51%; for `COCC(=O)N1CCCC1c1cccc(Cc2ccccc2F)n1` (configuration not stated): -37.7%. For the compound `CC(O)c1cn(Cc2ccc(Cl)cc2)nn1` (configuration not stated), the cytotoxicity at 10 µM came to 8.75%.

Consider `O=S(=O)(c1ccc(F)cc1Cl)N1CCCC1c1ccncc1` (configuration not stated), for which the cytotoxicity at 10 µM was -7.95%. In the case of `Cc1ccnc2c1NC(=O)CN2C(=O)CCc1ccccc1`, the cytotoxicity at 10 µM was -20.1%. Regarding `CCOc1c(F)cccc1C(=O)N(C)CCc1ccccn1`, the cytotoxicity at 10 µM stood at 18.6%. With `O=C(C(c1ccccc1)S(=O)(=O)c1ccccn1)N1CCCCC1` (configuration not stated), the cytotoxicity at 10 µM was 5.7%. The same measure for `COc1ccc(C2(C(=O)NC3CCc4nccn4C3)CCCC2)cc1` (configuration not stated): 4.48%. In the case of `CC(C)c1ncc(C(=O)N(C)c2ccc(Br)cn2)s1`, the cytotoxicity at 10 µM is 9.12%. For `CCN(CC)C(CNC(=O)CCc1nc(C(C)C)no1)c1ccco1` (configuration not stated) the value was 5.91%; for `CCC1CCC(N(Cc2cc(=O)n(C)c(=O)n2C)C2CC2)CC1` (configuration not stated), 22.6%; for `CCC(CC)C(=O)NCc1c(C)nn(C)c1N1CCCN(C)CC1`, 0.295%. For `CCOC(=O)C1CCCN(Cc2cc(C#N)n(C)c2C)C1` (configuration not stated) the value was 0.0308%; for `O=C(COC1CCCC1)N1CCCC1c1noc(C2CC2)n1` (configuration not stated), 11%; for `CN(C)CCn1c(=O)oc2ccc(NC(=O)CSc3ccccc3)cc21`, -3.51%. Regarding `Cc1ccc(CN(C(=O)NCc2nnc3n2CCCCC3)C2CC2)o1`, the cytotoxicity at 10 µM stood at 9.35%. For `CCc1nc(CN2CCCC(N(C)Cc3cnc(C)cn3)C2)no1` (configuration not stated) the value was -5.66%. The same measure for `Cc1ccc(NCCNC(=O)c2cc(CC(C)C)n[nH]2)nn1`: 0.37%; for `Cc1cc(NCCNS(=O)(=O)c2cccc(Cl)c2)nc(C)n1`: 2.9%. For `Cc1cc(S(=O)(=O)NC(=O)CCc2cncc(F)c2)c(C)s1` the value was -1.99%. On to `O=C(c1[nH]nc(C2CC2)c1Cl)N1CCN(C2CC2)C(=O)C1`, for which the cytotoxicity at 10 µM was -4.81%. With `Cc1cc(C(=O)N2CCCC(N3CCCCCC3)C2)nn1C(C)(C)C` (configuration not stated), the cytotoxicity at 10 µM is -4.4%.

For the compound `Cc1cnn(CCNC(C)c2nnc(-c3cccc(Cl)c3)o2)c1` (configuration not stated), the cytotoxicity at 10 µM was -1.41%.

As for `CN1CCC(N(C)c2ccccc2CNCc2ccco2)CC1`, the cytotoxicity at 10 µM is -9.05%.

Regarding `COCCN(Cc1ccccn1)C(=O)c1ccc(=O)n(C)c1`, the cytotoxicity at 10 µM is -16.8%. Regarding `CC(C)(C)C(NCC(=O)N1CCNC(=O)C1)c1ccccc1` (configuration not stated), the cytotoxicity at 10 µM was -10.7%. For `CNC(=O)c1c(C)cccc1NCc1nnc(C2CC2)o1` the value was 2.41%.

`CCN(C)c1ccc(CNS(=O)(=O)CC2CCCO2)cc1F` (configuration not stated): the cytotoxicity at 10 µM came out at 11.9%.

In the case of `COc1cccc(N2CCN(CCC(=O)NC3CCCC3)CC2)c1`, the cytotoxicity at 10 µM is -5.93%. The same measure for `Cn1ccnc1CN1CCC2(CC1)CC(N1CCCC1)c1ccccc12` (configuration not stated): 7.24%. The same measure for `Cn1cc(-c2cnc(-c3ccnn3C)nc2)cc1C(=O)NC1CC1`: 3.77%. The same measure for `CCOC(=O)c1coc(N2CCN(Cc3cc(C)cc(C)c3)C(=O)C2)n1`: 4.24%; for `Cc1cc(C)n(CC(C)NC2CCN(Cc3cccc(O)c3)CC2)n1` (configuration not stated): -2.01%. Consider `COc1ccc(C(C(=O)O)N(C)CCN2CCCC2)cc1F` (configuration not stated), for which the cytotoxicity at 10 µM was determined as 1.38%. `O=C(CN1CCOC1=O)N1CCC2(CCc3ccccc32)CC1`: the cytotoxicity at 10 µM was -15.8%. For `CNC(=O)c1n[nH]c2c1C(c1cccc3[nH]ccc13)CC(=O)N2` (configuration not stated) the value was 4.06%; for `Cn1c(=O)oc2ccc(NC(=O)N3CCSCC3)cc21`, 2.58%; for `C[C@H](c1ccc(Cl)cc1)n1c(C2CC2)n[nH]c1=O`, 9.33%. For `CCOCCC(=O)N(Cc1ccncc1)C(C)CC` (configuration not stated) the value was 9.99%; for `Cc1cc(NCCSc2nccn2C)n2nc(C)c(C)c2n1`, 9.75%; for `Cc1c(NCc2cccnc2)cccc1C(=O)N1CCC(N(C)C)C1` (configuration not stated), 14.1%.

Turning to `O=C(Nc1ccccc1OCc1ccccn1)NC1CCOCC1`, the cytotoxicity at 10 µM amounted to 6.78%. For `Cc1nc(NCc2scnc2-c2ccccc2)cc(C2CCNCC2)n1` the value was 1.69%; for `Cc1nc(C)n(CC(C)C(=O)N2CCCN(C3CCCC3)CC2)n1` (configuration not stated), -0.103%; for `CCc1cc(NCCCOC2CCCC2)ncn1`, -1.41%. The same measure for `CCNC(=O)[C@@H]1C[C@H](NC(=O)Cc2ccsc2)CN1Cc1ccc(C)o1`: -11.8%. On to `CN(CCO)Cc1nnc(C2CCN(C3CCCCC3)CC2)n1C`, for which the cytotoxicity at 10 µM stood at 20.7%. As for `CCn1ncc(Br)c1CN(C)S(=O)(=O)c1ccc(C)cc1`, the cytotoxicity at 10 µM was 14.5%. For `NCc1cn(-c2ccccc2C(=O)NCc2ccccc2)cn1` the value was 3.32%; for `O=C1CCc2cc(NC(=O)C3CCCN3c3nccs3)ccc2N1` (configuration not stated), -10.8%; for `CNC(=O)c1ccc(C(=O)N2CCCCC2Cn2cc(C)cn2)cn1` (configuration not stated), -3.54%.

Take `CCc1nnc2n1CCN(C(=O)c1cc(Cl)c[nH]1)C2`: the cytotoxicity at 10 µM was -6.1%. Turning to `O=C(CCc1ccncc1)N1CCCC(n2cccn2)C1` (configuration not stated), the cytotoxicity at 10 µM was -5.57%.

As to `O=C(CCNC(=O)C1CCCC1)NCc1cccnc1-n1cncn1`, the cytotoxicity at 10 µM is -3.39%. The same measure for `O=C(NCCOc1ccc2c(c1)OCO2)C1CC(=O)N(CC2CC2)C1` (configuration not stated): -6.63%.

For the compound `CC(NC(=O)NCC1(c2ccccc2)CCC1)c1nncn1C` (configuration not stated), the cytotoxicity at 10 µM was -10.4%. For `NC(=O)C1CN(C(=O)Nc2ccccc2SC(F)(F)F)CCO1` (configuration not stated) the value was -8.3%. For `Cc1cnn(CC2CCCN2C(=O)Cc2n[nH]c3ccccc23)c1` (configuration not stated) the value was -9.16%; for `O=C(Cn1cccnc1=O)NCCc1ccc2c(c1)OCCO2`, 4.96%; for `Cc1cnn(CC2CCCN2CC(=O)Nc2cc(C(C)(C)C)no2)c1` (configuration not stated), -7.76%.

For `CCc1ccsc1C(=O)N1CCN(CC(O)CC)CC1` (configuration not stated), the cytotoxicity at 10 µM was -4.25%. For `CCc1nccn1C1CCCN(C(=O)Cc2n[nH]c3ccccc23)C1` (configuration not stated) the value was -0.337%; for `Cc1noc(C)c1CN(C)CC1CCCN1c1cccnn1` (configuration not stated), 0.746%.

As for `COc1ccc(CN2CCc3ncnc(C4CCOC4)c3CC2)cc1` (configuration not stated), the cytotoxicity at 10 µM is -9.25%. Regarding `O=S(=O)(C1CC1)N1CCC2(CCCN(Cc3ccccn3)C2)C1` (configuration not stated), the cytotoxicity at 10 µM was -0.336%.

For the compound `Cc1csc(NC(=O)c2cnc(C3CCNCC3)cn2)n1`, the cytotoxicity at 10 µM is -12.3%.

Consider `CC(C)N(C)[C@@H]1CCN(Cc2nccs2)[C@H]1Cc1ccncc1`, for which the cytotoxicity at 10 µM is -2.75%.

Consider `FC(F)Oc1ccc(CNCc2cc(Cl)c3c(c2)OCO3)cc1`, for which the cytotoxicity at 10 µM was found to be 2.63%. Regarding `CN1CCc2c(c(COc3cncnc3)nn2CC2CC2)C1`, the cytotoxicity at 10 µM came to 8.61%.

On to `CNC(=O)[C@@H]1C[C@H]2CN(c3ncccn3)C[C@H]2N1C(C)C`, for which the cytotoxicity at 10 µM worked out at 9.72%. The same measure for `c1coc(CN2C[C@@H]3CCCO[C@@H]3[C@H](N3CCCC3)C2)c1`: -2.02%; for `CCOCC1CN(C(=O)COc2ccccc2C)Cc2ncn(C)c21` (configuration not stated): 0.78%. For `CN(C)[C@@H]1CN(C(=O)Cc2cccs2)[C@@H]2CCCO[C@H]12` the value was 5.93%.
